The source of these data is ChEMBL document CHEMBL5678802, “Small-molecule p21-activated kinase inhibitor PF-3758309 is a potent inhibitor of oncogenic signaling and tumor growth” (Proc Natl Acad Sci U S A, 2010).

The subject of one experiment is NCI-H1755. The experiment in a line: Antiproliferative activity against human NCI-H1755 cells assessed as inhibition of cell proliferation incubated for 3 days by CellTiter-Glo Luminescent Cell Viability Assay. Format: functional, cell-based. To be noted: NCI-H1755, 72 h. In a few lines:
(§1)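 Cells of each line were plated in 384-well plates on day 1 and exposed to compound from day 2 for 3 days. On day 5 all medium was aspirated. Viable cell number was read by CellTiter-Glo luminescence, which quantifies cellular ATP.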
On the technique in general: Cellular ATP, detected with luciferase, serves as a proxy for viable cell number.

Experiment [1] has as its target Protein kinase C gamma type (Homo sapiens, UniProt P05129). The experiment in a line: Inhibition of human PKCgamma in presence of ATP.
For experiment [2], the target named is Tyrosine-protein kinase Fyn (Homo sapiens, UniProt P06241). The experiment in a line: Inhibition of human FYN assessed as inhibition constant in presence of ATP.
A further experiment deals with HCC38. The experiment in a line: Antiproliferative activity against human HCC38 cells assessed as inhibition of cell proliferation incubated for 3 days by CellTiter-Glo Luminescent Cell Viability Assay. In kind it is functional, cell-based. To be noted: HCC38, 72 h. In a few lines: (§2)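 Cancer cell lines seeded in 384-well plates on day 1; compound added on day 2 and left for 3 days. On day 5 all medium was aspirated, and viable cells were quantified by CellTiter-Glo luminescence, which measures cellular ATP. Dose-dependent effects on proliferation were determined.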

The target in experiment [3] is AMP-activated protein kinase (AMPK) alpha-1/beta-1/gamma-1 (Homo sapiens, UniProt P54619+Q13131+Q9Y478). The experiment can be described thus: Inhibition of human AMPK alpha1/beta1/gamma1 assessed as inhibition constant in presence of ATP. Format: protein-complex assay.
Another experiment deals with DLD-1. The experiment in a line: Antitumor activity against PAK4 -/+ human DLD-1 cells xenografted in nude mouse assessed as tumor growth inhibition at 10 mg/kg, po administered once daily for 9 to 18 days relative to control. In kind it is functional. To be noted: time 9-18 day, read-out: TGI. In a few lines: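 Tumor cells were implanted s.c. into the right flank of female nu/nu nude mice aged 6–8 weeks. Animals were randomized into treatment groups once tumors were established (example: day 8 postimplant, about 170 mm3, animals >22 g). Compound in 0.5% methylcellulose was given by oral gavage. Tumors were measured with calipers two to three times per week.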

Experiment [4] concerns the target RAC-gamma serine/threonine-protein kinase (Homo sapiens, UniProt Q9Y243). The experiment can be described thus: Inhibition of human AKT3 in presence of ATP by cellular assay.
The next experiment has as its system MDA-MB-468. The experiment in a line: Antiproliferative activity against human MDA-MB-468 cells assessed as inhibition of cell proliferation incubated for 3 days by CellTiter-Glo Luminescent Cell Viability Assay. In kind it is functional, cell-based. To be noted: MDA-MB-468, 72 h. The essentials: as §2
In experiment [5] the target is T1, Receptor-type tyrosine-protein kinase FLT3 (Homo sapiens, UniProt P36888).
T1 sequence (P36888 whole entry): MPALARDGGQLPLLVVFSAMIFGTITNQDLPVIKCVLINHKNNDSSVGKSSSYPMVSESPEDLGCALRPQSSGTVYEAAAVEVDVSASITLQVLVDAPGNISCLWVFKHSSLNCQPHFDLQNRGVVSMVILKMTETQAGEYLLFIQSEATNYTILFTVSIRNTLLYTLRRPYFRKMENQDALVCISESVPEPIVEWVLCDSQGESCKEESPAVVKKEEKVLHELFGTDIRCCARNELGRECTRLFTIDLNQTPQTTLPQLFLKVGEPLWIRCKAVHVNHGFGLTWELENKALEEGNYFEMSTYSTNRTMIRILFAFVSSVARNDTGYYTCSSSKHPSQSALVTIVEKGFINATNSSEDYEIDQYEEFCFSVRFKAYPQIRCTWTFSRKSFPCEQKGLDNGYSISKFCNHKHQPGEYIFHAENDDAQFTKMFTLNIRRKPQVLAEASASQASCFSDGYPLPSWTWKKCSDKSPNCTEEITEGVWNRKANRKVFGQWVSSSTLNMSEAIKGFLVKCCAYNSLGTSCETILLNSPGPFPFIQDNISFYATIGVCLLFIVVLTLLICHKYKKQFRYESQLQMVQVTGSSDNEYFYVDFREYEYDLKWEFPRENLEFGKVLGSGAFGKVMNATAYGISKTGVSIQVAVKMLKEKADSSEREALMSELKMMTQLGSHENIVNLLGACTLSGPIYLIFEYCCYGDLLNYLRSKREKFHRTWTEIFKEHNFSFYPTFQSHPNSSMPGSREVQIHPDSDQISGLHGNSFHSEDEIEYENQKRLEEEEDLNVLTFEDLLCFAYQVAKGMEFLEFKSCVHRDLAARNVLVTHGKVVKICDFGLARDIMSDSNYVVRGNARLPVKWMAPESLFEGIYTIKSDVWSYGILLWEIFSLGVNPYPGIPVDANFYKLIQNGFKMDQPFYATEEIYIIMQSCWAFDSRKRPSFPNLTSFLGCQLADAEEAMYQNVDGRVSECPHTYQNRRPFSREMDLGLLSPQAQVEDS
The experiment can be described thus: Inhibition of human FLT3 in presence of ATP by cellular assay.

A further experiment deals with SW948. The experiment in a line: Antiproliferative activity against human SW948 cells assessed as inhibition of cell proliferation incubated for 3 days by CellTiter-Glo Luminescent Cell Viability Assay. In kind it is functional, cell-based. To be noted: SW948, 72 h. The essentials: as §1
The target in experiment [6] is Proto-oncogene tyrosine-protein kinase Src (Homo sapiens, UniProt P12931). The experiment in a line: Inhibition of human SRC in presence of ATP by cellular assay.
The test system of experiment [7] is HCT-116. The experiment can be described thus: Antitumor activity against human HCT-116 cells xenografted in nude mouse assessed as tumor growth inhibition at 15 mg/kg, po administered twice daily for 9 to 18 days relative to control. Format: functional. The settings on record: time 9-18 day, read-out: TGI. A general note: Xenograft models place foreign cells or tissue in a host animal.

A short description of experiment [8]: Inhibition of YFP/YFP variant coding sequence fused ARF1/gamma-COP (unknown origin) expressed in HEK293 cells incubated for 8 to 24 hrs by fluorescence based analysis. Format: cell-based, Homo sapiens.
The test system of another experiment is HCC827. The experiment can be described thus: Inhibition of anchorage independent cell growth in human HCC827 cells incubated for 6 days by Alamar blue reagent based fluorescence plate reader analysis. Format: functional. The settings on record: HCC827, 144 h. Background: Resazurin is reduced to fluorescent resorufin, in cell work by metabolically active cells.

Experiment [9] relates to HCT-116. The experiment in a line: Induction of cell cycle arrest in human HCT-116 cells assessed as accumulation of cells at sub G1 phase at 100 nM measured after 48 hrs by fluorescence activated cell sorter analysis (reference value: 1.84%). In kind it is functional.
The subject of the next experiment is MDA-MB-157. The experiment in a line: Antiproliferative activity against human MDA-MB-157 cells assessed as inhibition of cell proliferation incubated for 3 days by CellTiter-Glo Luminescent Cell Viability Assay. Format: functional, cell-based. The settings on record: MDA-MB-157, 72 h. The essentials:
as §2

Experiment [10] addresses Serine/threonine-protein kinase D1 (Homo sapiens) (UniProt Q15139). The experiment in a line: Inhibition of human PKCmu in presence of ATP relative to control. The settings on record: concentration not given here.
In the next experiment the test system is NCI-H1734. The experiment can be described thus: Antiproliferative activity against human NCI-H1734 cells assessed as inhibition of cell proliferation incubated for 3 days by CellTiter-Glo Luminescent Cell Viability Assay. Format: functional, cell-based. The settings on record: NCI-H1734, 72 h. The essentials: as §1
In the next experiment the test system is NCI-H647. The experiment can be described thus: Antiproliferative activity against human NCI-H647 cells assessed as inhibition of cell proliferation incubated for 3 days by CellTiter-Glo Luminescent Cell Viability Assay. The settings on record: NCI-H647, 72 h. In kind it is functional, cell-based. The essentials: as §1
The subject of the next experiment is NCI-H520. The experiment can be described thus: Antiproliferative activity against human NCI-H520 cells assessed as inhibition of cell proliferation incubated for 3 days by CellTiter-Glo Luminescent Cell Viability Assay. In kind it is functional, cell-based. The settings on record: NCI-H520, 72 h. The essentials:
as §1

As usually defined, the IC50 is the point on the concentration scale where inhibition reaches its midpoint. What is called Ki is a dissociation constant, usually derived from enzyme kinetics or from competition with a known ligand. The term inhibition denotes the change of the read-out against control, counted positive when it falls.

Serine/threonine-protein kinase D1 (Homo sapiens), sequence (Q15139 whole entry): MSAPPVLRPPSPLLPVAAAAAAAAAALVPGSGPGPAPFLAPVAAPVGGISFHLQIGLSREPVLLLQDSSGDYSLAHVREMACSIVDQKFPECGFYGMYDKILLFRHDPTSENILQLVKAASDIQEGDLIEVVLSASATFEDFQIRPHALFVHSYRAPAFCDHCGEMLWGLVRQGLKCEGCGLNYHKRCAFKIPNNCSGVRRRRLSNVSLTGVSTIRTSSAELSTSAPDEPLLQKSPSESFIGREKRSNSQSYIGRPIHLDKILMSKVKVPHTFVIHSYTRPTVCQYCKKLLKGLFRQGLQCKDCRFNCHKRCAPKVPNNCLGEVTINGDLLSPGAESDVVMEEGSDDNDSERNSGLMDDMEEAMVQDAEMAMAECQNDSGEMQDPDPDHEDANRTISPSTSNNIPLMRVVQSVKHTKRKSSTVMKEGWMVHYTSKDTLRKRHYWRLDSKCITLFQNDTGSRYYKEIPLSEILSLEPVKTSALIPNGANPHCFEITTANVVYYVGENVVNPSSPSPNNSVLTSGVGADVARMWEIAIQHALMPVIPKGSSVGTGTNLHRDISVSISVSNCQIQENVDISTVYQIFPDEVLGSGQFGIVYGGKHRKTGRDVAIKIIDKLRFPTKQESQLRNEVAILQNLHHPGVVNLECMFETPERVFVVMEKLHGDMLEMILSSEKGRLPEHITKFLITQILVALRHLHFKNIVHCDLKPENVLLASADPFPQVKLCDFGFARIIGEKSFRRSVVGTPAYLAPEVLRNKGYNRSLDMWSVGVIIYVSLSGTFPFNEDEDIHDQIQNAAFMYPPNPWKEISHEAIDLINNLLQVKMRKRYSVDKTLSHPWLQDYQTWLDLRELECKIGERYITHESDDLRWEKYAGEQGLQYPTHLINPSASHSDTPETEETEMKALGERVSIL
RAC-gamma serine/threonine-protein kinase, sequence (Q9Y243 whole entry): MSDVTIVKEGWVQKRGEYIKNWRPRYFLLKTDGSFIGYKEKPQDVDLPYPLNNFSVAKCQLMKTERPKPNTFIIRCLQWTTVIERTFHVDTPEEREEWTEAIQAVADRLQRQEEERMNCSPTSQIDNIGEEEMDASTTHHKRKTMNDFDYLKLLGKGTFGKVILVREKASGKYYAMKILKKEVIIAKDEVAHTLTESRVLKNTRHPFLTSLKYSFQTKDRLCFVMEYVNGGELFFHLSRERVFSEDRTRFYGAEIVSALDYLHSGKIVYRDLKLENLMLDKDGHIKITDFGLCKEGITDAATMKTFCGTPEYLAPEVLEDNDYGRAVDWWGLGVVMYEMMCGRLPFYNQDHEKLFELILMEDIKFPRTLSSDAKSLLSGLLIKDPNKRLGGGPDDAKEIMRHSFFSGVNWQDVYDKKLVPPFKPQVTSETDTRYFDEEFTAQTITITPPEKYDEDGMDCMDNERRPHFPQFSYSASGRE
Proto-oncogene tyrosine-protein kinase Src, sequence (P12931 2-536 limits assumed): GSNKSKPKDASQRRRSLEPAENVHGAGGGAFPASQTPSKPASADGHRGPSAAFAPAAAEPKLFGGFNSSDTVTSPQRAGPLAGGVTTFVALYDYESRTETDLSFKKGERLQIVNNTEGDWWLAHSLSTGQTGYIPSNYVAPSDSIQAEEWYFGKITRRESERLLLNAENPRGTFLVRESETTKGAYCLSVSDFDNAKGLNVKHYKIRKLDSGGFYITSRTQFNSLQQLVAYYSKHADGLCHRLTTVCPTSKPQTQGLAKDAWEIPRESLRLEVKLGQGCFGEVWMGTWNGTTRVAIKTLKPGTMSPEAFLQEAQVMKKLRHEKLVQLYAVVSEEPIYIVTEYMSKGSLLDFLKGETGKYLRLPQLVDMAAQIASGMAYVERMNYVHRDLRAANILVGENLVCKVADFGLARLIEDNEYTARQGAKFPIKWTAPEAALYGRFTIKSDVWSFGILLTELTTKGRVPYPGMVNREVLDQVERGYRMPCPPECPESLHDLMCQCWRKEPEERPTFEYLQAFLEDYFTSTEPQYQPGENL
AMP-activated protein kinase (AMPK) alpha-1/beta-1/gamma-1, sequence (P54619 whole entry): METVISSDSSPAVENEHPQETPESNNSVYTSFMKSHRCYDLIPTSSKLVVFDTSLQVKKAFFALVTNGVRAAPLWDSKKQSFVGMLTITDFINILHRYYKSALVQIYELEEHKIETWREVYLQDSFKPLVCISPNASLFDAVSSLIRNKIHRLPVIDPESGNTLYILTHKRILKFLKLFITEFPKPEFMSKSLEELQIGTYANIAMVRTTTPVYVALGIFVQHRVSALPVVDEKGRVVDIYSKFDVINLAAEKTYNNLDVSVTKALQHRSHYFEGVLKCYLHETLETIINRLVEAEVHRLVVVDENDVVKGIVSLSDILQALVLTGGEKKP
AMP-activated protein kinase (AMPK) alpha-1/beta-1/gamma-1, sequence (Q9Y478 whole entry): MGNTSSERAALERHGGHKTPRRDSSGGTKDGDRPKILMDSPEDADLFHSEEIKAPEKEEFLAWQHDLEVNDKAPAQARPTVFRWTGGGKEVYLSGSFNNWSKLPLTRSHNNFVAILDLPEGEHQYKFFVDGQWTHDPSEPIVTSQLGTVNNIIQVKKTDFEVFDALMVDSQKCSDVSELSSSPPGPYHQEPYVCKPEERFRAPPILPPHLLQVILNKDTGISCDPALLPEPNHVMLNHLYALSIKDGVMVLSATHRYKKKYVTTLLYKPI
AMP-activated protein kinase (AMPK) alpha-1/beta-1/gamma-1, sequence (Q13131 whole entry): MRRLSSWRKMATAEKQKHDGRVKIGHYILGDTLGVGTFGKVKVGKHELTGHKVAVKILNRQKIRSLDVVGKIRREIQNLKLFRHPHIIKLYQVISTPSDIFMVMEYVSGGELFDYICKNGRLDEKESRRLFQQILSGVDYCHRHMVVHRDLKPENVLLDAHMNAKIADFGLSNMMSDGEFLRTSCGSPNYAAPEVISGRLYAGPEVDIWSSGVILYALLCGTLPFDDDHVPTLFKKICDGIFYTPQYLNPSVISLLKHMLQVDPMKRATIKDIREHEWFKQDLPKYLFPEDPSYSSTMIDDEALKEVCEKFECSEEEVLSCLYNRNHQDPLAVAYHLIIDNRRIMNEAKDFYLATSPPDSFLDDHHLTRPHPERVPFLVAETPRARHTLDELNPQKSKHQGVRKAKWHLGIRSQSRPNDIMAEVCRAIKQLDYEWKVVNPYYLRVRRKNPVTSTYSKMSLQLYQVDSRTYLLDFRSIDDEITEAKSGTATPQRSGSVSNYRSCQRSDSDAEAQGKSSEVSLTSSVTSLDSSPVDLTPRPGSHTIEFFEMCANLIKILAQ
Tyrosine-protein kinase Fyn, sequence (P06241 whole entry): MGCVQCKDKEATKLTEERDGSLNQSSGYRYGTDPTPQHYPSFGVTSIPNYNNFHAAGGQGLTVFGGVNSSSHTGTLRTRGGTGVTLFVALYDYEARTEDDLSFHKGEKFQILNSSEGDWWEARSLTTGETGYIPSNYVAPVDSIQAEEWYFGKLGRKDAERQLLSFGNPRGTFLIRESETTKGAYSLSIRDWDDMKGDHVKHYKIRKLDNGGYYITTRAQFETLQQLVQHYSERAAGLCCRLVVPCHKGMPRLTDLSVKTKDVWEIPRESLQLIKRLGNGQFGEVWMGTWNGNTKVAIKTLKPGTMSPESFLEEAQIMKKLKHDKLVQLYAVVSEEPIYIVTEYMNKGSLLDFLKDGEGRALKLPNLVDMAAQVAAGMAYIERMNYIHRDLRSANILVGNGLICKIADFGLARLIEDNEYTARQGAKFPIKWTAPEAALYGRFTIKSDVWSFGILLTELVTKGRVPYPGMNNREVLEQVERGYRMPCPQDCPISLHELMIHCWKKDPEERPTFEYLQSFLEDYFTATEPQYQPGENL

Turning to `Cc1nc(Nc2n[nH]c3c2CN(C(=O)N[C@H](CN(C)C)c2ccccc2)C3(C)C)c2sccc2n1` [PF-03758309], the IC50 came out at 15 nM with NCI-H1755; 59.2 nM in [1]; 0.52 nM in the experiment on HCC38; 3600 nM in experiment [4]; 0.63 nM in the experiment on MDA-MB-468; 407 nM in experiment [5]. The IC50 with SW948 turned out to be 4.3 nM; in [6] it was 2210 nM; in [8], 7.9 nM; in the experiment with HCC827, 2.18 nM; with MDA-MB-157, 145 nM; in the experiment with NCI-H1734 it was 4.1 nM. The half-inhibitory concentration (IC50) turned out to be 36 nM in the experiment with NCI-H647 and 5.6 nM with NCI-H520. Besides, the Ki in [2] worked out at 26 nM; in experiment [3], 5 nM. Further, the inhibition in vivo at 10 mg/kg in the experiment with DLD-1 was determined as 0%. Also, in the experiment on HCT-116 [7], the inhibition in vivo at 15 mg/kg turned out to be 79%. For the same compound, the Activity in the experiment with HCT-116 [9] came out at 12.43%. The inhibition in experiment [10] is 96%.
